We go through 1 compound from paper PMC9685603 (ACS Omega, 2022).

This series concerns HEK 293 cells. Put plainly: MTT cell viability. Type of series: cell-based, human. Conditions: MTT assay, 48 h, studied concentration range 100–0.01 μM. In short, it runs like this:
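Seeding in DMEM with 10% FBS was 8000 cells/well for MCF-7 and MDA-MB-468 and 5000 cells/well for HEK 293. Cells were held 24 h at 37 °C, 5% CO2, humidified, then exposed to test compounds at varied concentrations for 48 h. MTT reagent (5 mg/mL) was added for 2–4 h and formazan dissolved in DMSO. Absorbance was read at 570/690 nm and % survival calculated.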
A general note: Tetrazolium dyes change colour on reduction, which living cells bring about.

Entries after “also recorded” stand apart in the source; their conditions may differ.

In the case of `O=S(=O)(NN=Cc1cn(CCN2CCOCC2)c2ccccc12)c1ccc(Cl)cc1` [Compound 5f, 4-Chloro-N′-((1-(2-morpholinoethyl)-1H-indol-3-yl)methylene)benzenesulfonohydrazide], the “toxicity against HEK 293 noncancerous cells” value is “biocompatible; also recorded: nontoxic”.
